sdo1 growth – growth rescue of sdo1-depleted yeast, primary screen, S. cerevisiae, bone marrow failure model | S. cerevisiae sdo1-depleted JHY4D growth rescue, OD600 30 h; hits give high values; pdr5 snq2 efflux-pump mutant strain | z-score at 10 µM | 140,000 tested, 0.21% active | AID 817, 2007;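 active = z-score above 3 at both the 24 hr and the 30 hr optical density reads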;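 also: z-score against mean and SD of all compound wells on the same plate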
BB579 growth dn – growth inhibitors of yeast BB579 in restrictive medium, primary screen, yeast lifespan-shortening project, S. cerevisiae; OD615, 48 h; inhibition, % at 10 µM; 140,000 tested, 0.51% active; AID 804, 2007;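 active = inhibition above a set limit, 3 SD over the mean compound inhibition, cut at about 44% in these data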
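Material: Saccharomyces cerevisiae DeaD strain BB579, replicative lifespan model yeast; buffer or medium: CSMM-D restrictive synthetic medium containing dextrose (glucose); compound: 10 µM single dose, DMSO 0.25%; timing: 48 h compound exposure at 30 °C after 4 h preincubation; signal: turbidity as optical density at 615 nm; benchmarks: positive control amphotericin B 10 µg/mL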
Yeast lifespan up – compounds extending yeast replicative lifespan, primary screen, S. cerevisiae, OD615 | 130,000 tested, 0.68% active | inhibition of the nicotinamide effect, % at 10 µM | S. cerevisiae growth with nicotinamide; deaD strain in restrictive glucose medium;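 active = inhibition above a set limit, placed 3 SD over the median of all compounds, cut at about 26% in these data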;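 also: 0% = nicotinamide-treated wells and 100% = cells grown without nicotinamide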
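assay system = DeaD-strain S. cerevisiae | buffer or medium = restrictive glucose medium | reagent = 1.5 mM nicotinamide | compound = 10 µM single point, 0.25% DMSO | incubation = 48 h compound exposure at 30 °C, humidified | signal = OD615 measurement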
RAM inhibit – inhibitors of the yeast RAM network, primary screen, dse1pr::URA3 reporter, 5-FOA selection. S. cerevisiae dse1pr::URA3 reporter, 5-FOA growth OD615, 2 d; analog-sensitive cbk1-as2 kinase mutant strain. 190,000 tested, 1.8% active. inhibition, % at 50 µM;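 active = inhibition above a set limit, 3 SD over mean compound inhibition, cut at about 8.4% in these data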;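 also: 0% = DMSO-only wells with no growth and 100% = 10 µM 1-NA-PP1 full growth; inhibition rescues growth on 5-FOA so higher OD means more RAM inhibition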
RAM efflux-def – 5-FOA growth of efflux-deficient control yeast, dose response, counter-screen for RAM network inhibitor project, S. cerevisiae, OD615. shares compounds with RAM inhibit. max inhibition, %. S. cerevisiae efflux-deficient reporter strain, 5-FOA growth OD615, 2 days. AID 1305, 2008. 1,200 tested, under 10 active; call rule not given here;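 also: plate controls were vehicle for no effect and reference inhibitor for full effect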
Starred values were filed as active, the others as inactive; nt = no result shown. Rows were chosen to be rich in hits. Some 2.7% of all compounds tested hit in one or more screens of this group.

SMILES	sdo1 growth	BB579 growth dn	Yeast lifespan up	RAM inhibit	RAM efflux-def
CCn1nc(/C=C/c2ccccc2)nc2c(=O)n(C)c(=O)nc1-2	nt	nt	nt	-2	nt
O=C(O)c1cccc2c1NC(C(=O)O)C1CC(Sc3ccccc3[N+](=O)[O-])C(Cl)C21 (configuration not stated)	0.75	-18	-1	15*	7
CN1C(=O)/C(=C/c2cccn2-c2ccc3ccccc3c2)C(=O)NC1=S	-1.1	-10	49*	15*	4
CN(C)C(=O)Oc1ccc(-c2cn3cc(Cl)ccc3n2)cc1	1.1	-28	-6	3	nt
COc1ccc(N2C(=O)/C(=C/C=C/c3ccccc3[N+](=O)[O-])C(=O)NC2=S)cc1	nt	nt	nt	17*	2
Cc1cc(C)cc(-n2c(C)cc(/C=C3\C(=O)NC(=O)N(C)C3=O)c2C)c1	-0.63	-26	2	3	nt
